Compound activity deposited in PubChem BioAssay by several laboratories.
The list is not random: actives were taken first. Their share in the collection is about 4.2%.
UPR XBP1 act: activators of adaptive XBP1 UPR arm, primary screen, cell-based, CHO-XBP1 luciferase reporter, luminescence, uHTS | IRE1-XBP1 UPR activation; percent of tunicamycin response, DMSO as zero | activation, % at 20 µM | 330,000 compounds, 0.33% hits;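 active = versus positive control, 20 µM dose yields 30% or more activation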
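Material: CHO cell line with stable XBP1 luciferase reporter; schedule: 16-18 h cell attachment at 37 °C, then 6 h compound exposure; signal: glow luminescence from Steady-Glo reagent; medium: serum-containing F12 medium, 10% FBS; benchmarks: tunicamycin 10 µg/mL and vehicle-only wells; read-out: percent activation relative to tunicamycin reference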
TMEM16A inh: TMEM16A chloride channel inhibitors, primary screen, cell-based, HTS. Anoctamin-1 (Mus musculus), Q8BHY3. 310,000 compounds, 1.2% hits. HEK293 TMEM16A/YFP iodide influx fluorescence, ionomycin. normalized B-score (activity score, 25-100; higher = stronger inhibition) at 10 µM. AID 588511, 2011;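 active = ratio plate-corrected score three or more library SD toward inhibition, starting fluorescence score within five deviations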;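 also: score derived from kinetic fluorescence span divided by baseline fluorescence per well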
CHOP inhibitor: inhibitors of CHOP promoter induction, primary screen, cell-based, unfolded protein response, luciferase reporter; 220,000 compounds, 3.8% hits; CHO-K1 CHOP-promoter luciferase, tunicamycin-induced, 15-18 h; AID 2732, 2010; inhibition, % at 10 µM;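 active = compounds that reduced the stress-induced luciferase reporter signal by more than about 70% of percent inhibition, limit read from the data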
Lipid droplet: inhibitors of hepatocyte lipid droplet formation, primary screen, imaging, high-throughput imaging, BODIPY stain | AML12 mouse hepatocytes, oleate lipid droplets | inhibition, % at 6.5 µM | 240,000 compounds, 0.4% hits | AID 1656, 2009;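 active = lipid droplet intensity inhibited by at least 50%, with more than 500 cells counted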
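Material – mouse AML12 hepatocyte cell line, fixed after treatment · Compound dosing – one dose, 6.5 µM compound · Times – compound with oleate, overnight · Measured by – Image-based BODIPY and DAPI two-channel analysis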
CHOP UPR activ: activators of apoptotic CHOP UPR arm, primary screen, cell-based, CHO-CHOP luciferase reporter, luminescence, uHTS; UPR activation; percent of tunicamycin response over DMSO baseline; activation, % at 10 µM; 330,000 compounds, 0.34% hits; AID 449763, 2010;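 active = at 10 µM dose, activation of 40% or more, normalized to positive control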
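System: CHO-CHOP luciferase reporter cell line | Buffer or medium: F12 medium containing 10% fetal bovine serum | Doses: One dose, 10 µM in 0.5% DMSO | Times: 6 h compound exposure at 37 °C after overnight seeding | Signal: Luciferase luminescence | Read-out: % activation vs tunicamycin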
TMEM16A act: TMEM16A chloride channel activators or potentiators, primary screen, cell-based, HTS; B-score at 10 µM; HEK293 TMEM16A/YFP-H148Q/I152L, iodide quench fluorescence; active compounds read low; AID 623877, 2012; 340,000 compounds, 0.3% hits;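 active = fluorescence-ratio B-score plate-corrected deviation score at least 3 library SD below zero, with starting fluorescence score within 5 deviations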;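 also: channel opened by trigger with iodide after compound preincubation; score built on the fluorescence ratio of max minus min over baseline; more negative score means more quench and so TMEM16A activation or potentiation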
Hits are given with their value; - = inactive; . = not tested or not shown.

SMILES	UPR XBP1 act	TMEM16A inh	CHOP inhibitor	Lipid droplet	CHOP UPR activ	TMEM16A act
CC1CCCCN1C(=O)/C(=C\c1ccccc1)c1ccccc1 (centres undefined)	-	-	88	.	-	-
Cc1cccc(NC(=O)NC2CCCCCCC2)c1C	-	-	.	-	-	-
Cc1ccc(CN2CCN(CC(=O)NCCCN3CCN(c4ccc(F)cc4)CC3)C2=O)cc1	-	-	73	.	-	-
C=CCn1c(-c2ccccc2)ccc(C#N)c1=O	-	-	91.4	.	-	-
Cc1ccc(C(=O)OCC(=O)Nc2sccc2C(N)=O)cc1NC(=O)c1ccco1	-	-	72	-	-	-
CC(=O)Nc1ccccc1N(CC(O)Cn1c2ccccc2c2ccccc21)S(=O)(=O)c1ccc(C)cc1 (centres undefined)	-	-	-	-	-	-
Cc1cc(C(C)(C)C)oc1C(=O)OCC(=O)NC1CCCCC1	-	-	-	-	-	-
O=C(NCC1(c2ccccc2)CCCC1)C1(c2ccccc2)CCCC1	-	100	-	-	-	-
CCc1ccc(CN2CCC(C(=O)Nc3ccc(Oc4ccccc4)nc3)CC2)o1	-	-	.	-	-	-
C/C(=N\NC(=S)NCc1ccccc1)c1ccc2c(c1)OCCO2	-	25	-	-	-	-
O=C(NCc1ccco1)c1cnn2c1NC(c1ccccc1)CC2C(F)(F)F (centres undefined)	-	-	-	.	-	-
COc1ccccc1CNC(=O)c1cc(S(=O)(=O)N2CCCCC2)c[nH]1	-	-	.	-	-	-
C=C(C)CN=C1NN=C(c2cc(C)n(-c3ccc(C)cc3)c2C)CS1	-	-	74	-	-	-
N#Cc1c(N)sc2c1CCN(CCc1ccccc1)C2	-	25	-	-	-	-
CN(Cc1cn(-c2ccccc2)nc1-c1cc2ccccc2o1)C(=O)CCC(=O)O	-	-	-	-	-	-
O=C(Nc1ccc(-c2csc(Nc3ccccc3)n2)cc1)c1cccc(C(F)(F)F)c1	-	-	90.7	-	-	-
O=c1[nH]c(SCCOc2ccccc2)nc2ccccc12	-	-	77	-	-	-
COc1cc2c(cc1NC(=O)CSc1nc3ccccc3[nH]1)oc1ccccc12	-	-	95	-	-	-
Cc1cc(C)n(-c2nc(Nc3ccccc3)nc(-n3nc(C)cc3C)n2)n1	-	-	-	.	-	-
O=C(/C=C/c1ccc(Cl)cc1Cl)NCCSc1ccccc1	-	25	-	-	-	-
O=C(CCCCCNc1nc(=S)[nH]c2ccccc12)NCCc1c[nH]c2ccccc12	-	-	-	-	-	-
COc1ccc(-n2c(C)nc3c(cnn3-c3ccc(Cl)cc3)c2=O)cc1	-	-	83	.	-	-
CCc1ccccc1NC(=S)N(CCCN1CCOCC1)Cc1cccs1	-	-	-	-	-	-
CC1CC(CCC(=O)NC(=S)Nc2ccc(S(N)(=O)=O)cc2)C(=O)O1 (centres undefined)	-	-	-	-	-	-4.75
CSc1ccc(CN(C)C(=O)c2ccc(S(=O)(=O)Nc3c(C)n(C)n(-c4ccccc4)c3=O)cc2)cc1	.	.	.	.	.	-
SMILES	UPR XBP1 act	TMEM16A inh	CHOP inhibitor	Lipid droplet	CHOP UPR activ	TMEM16A act
Cc1ccc(NC(=O)c2ccc3nc(N4CCOCC4)sc3c2)c(Cl)c1	-	-	.	-	-	-
COc1cccc(-c2cc(C(F)(F)F)nc(NCc3ccco3)n2)c1	-	-	70.7	-	-	-
COc1cccc(/C=C/C(=C2/C(=O)N(c3ccccc3)N=C2C)c2ccc(C)cc2)c1OC	-	-	-	74.4	-	-
Cc1ccc(S(=O)(=O)c2c(N)n(Cc3ccco3)c3nc4ccccc4nc23)cc1	-	-	74.4	.	-	-
O=C(CNC(=O)c1cccc(Br)c1)N/N=C/c1cc(Br)cc(Br)c1O	-	-	91	-	-	-
CCCc1c(C(=O)N/N=C/c2cccc3ccccc23)nnn1-c1nonc1N	-	-	.	-	-	-
CN(C)S(=O)(=O)c1ccc2nc(NC(=O)c3cccnc3)sc2c1	-	-	-	-	-	-
CCOc1cc(Cl)c(NC(=O)CC)cc1OCC	-	-	-	-	-	-
CC(=O)c1c(N2CCOCC2)nc2ccc(Cl)cc2c1-c1ccccc1	-	-	-	-	-	-
Cc1cc(C)n2nc(SC(C)C(=O)NC3CCCCC3C)nc2n1 (centres undefined)	-	-	.	.	-	-
C=CCN(Cc1cccc(OC)c1OC)C(=O)Oc1ccccc1	-	.	.	.	-	-
CCCC(=O)NCCc1c2n(c3ccc(OC)cc13)CCCc1ccccc1-2	.	.	-	.	.	.
CCOc1ccc(CCNC(=O)CCn2cccc2)cc1OCC	-	-	-	.	-	-
COc1cccc(NC(=O)CN2C(=O)NC(C)(CCC(C)C)C2=O)c1 (centres undefined)	-	-	-	-	-	-
O=C1c2ccccc2C(=O)c2c(/C=C/N3CCCCC3)ccnc21	.	.	.	.	.	-
Cc1ccc(C(NC(=O)NC(C)c2ccccc2)C(Cl)(Cl)Cl)cc1F (centres undefined)	-	-	86.5	-	-	-
CCCCc1nnc(NC(=O)C2CC(=O)N(Cc3ccccc3)C2)s1 (centres undefined)	-	-	.	-	-	-
O=C(c1cc(C2CC2)on1)N1CCN(c2ccccc2)CC1	-	-	-	.	-	-
CC(c1ccco1)N(C(=O)C12CC3CC(CC(C)(C3)C1)C2)c1ccccn1 (centres undefined)	-	-	87	-	-	-
Cc1nnc(-c2cccc(Br)c2)c2cn(-c3cccc(Br)c3)nc12	-	-	75	.	-	-
Cc1nn(Cc2ccc(Cl)cc2)c(C)c1NC(=O)CCCn1nc([N+](=O)[O-])c(Cl)c1C	-	-	-	-	-	-
COc1ccccc1NC(=O)CCc1nnc2ccc(NCc3ccco3)nn12	-	-	.	-	-	-
COc1ccccc1NC(=O)c1ccccc1NS(=O)(=O)c1cccs1	-	-	-	-	-	-
COc1ccc(NC(=O)CN2CCN(CC(=O)Nc3ccc(OC)cc3)CC2)cc1	-	-	.	-	-	-
COc1ccc(N2CCN(C(=O)CN3CCN(c4nc(-c5ccc(F)cc5)cs4)CC3)CC2)cc1	-	25	80	-	-	-
COc1ccccc1CNC(=O)COC(=O)c1ncc(Cl)c(Cl)c1Cl	-	-	.	.	-	-
Cc1ccc(/C=C/S(=O)(=O)NCCC(=O)NCc2ccc(F)cc2)cc1	-	.	.	.	-	-41.8
NC(=S)N=Nc1c(O)cc(O)c2[nH]c(=O)ccc12	.	.	.	.	.	-
N#C/C(=N\Nc1cccc(C(F)(F)F)c1)C(=O)c1csc(-c2cccnc2)n1	-	100	-	-	-	-
